Assay [1] relates to Escherichia coli. The assay can be described thus: Antibacterial activity againist Escherichia coli 120 infected NMRI mice after peroral administration. In kind it is functional. Particulars: po. In short, it runs like this: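 ED50 in NMRI mice infected intraperitoneally with E. coli 120; compound given orally immediately and 5 h after infection.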
In assay [2] the test system is Klebsiella aerogenes. The assay can be described thus: Minimum inhibitory concentration of compound against Enterobacter aerogenes delta 220. In kind it is functional.
The subject of assay [3] is Neisseria gonorrhoeae. The assay can be described thus: Minimum inhibitory concentration of compound against Neisseria gonorrhoeae AS 7720. The class given is functional. In short, it runs like this:
(§1)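 Agar dilution on Kellogg agar, 10⁶ colony forming units, incubated 20 h at 36 °C in 5% CO₂; MIC is the lowest concentration giving no visible growth.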

For assay [4], the system named is Klebsiella pneumoniae. The assay can be described thus: Minimum inhibitory concentration of compound against Klebsiella pneumoniae delta 217. The class given is functional.
For assay [5], the system named is Salmonella typhimurium. The assay can be described thus: Minimum inhibitory concentration of compound against Salmonella Typhimurium delta 119. In kind it is functional, Salmonella enterica subsp. enterica serovar Typhimurium. Particulars: Salmonella enterica.
Assay [6] deals with Proteus mirabilis. The assay can be described thus: Minimum inhibitory concentration against Proteus mirabilis delta 89. The class given is functional.
Assay [7] deals with Neisseria gonorrhoeae. The assay can be described thus: Minimum inhibitory concentration of compound against Neisseria gonorrhoeae W2. In kind it is functional. In short, it runs like this:
as §1

The test system of assay [8] is Escherichia coli. The assay can be described thus: Minimum inhibitory concentration of compound against Escherichia coli delta 120. In kind it is functional.

The structures appear in SMILES notation. Converted amounts (≈) assume the structure as drawn.

As usually defined, the ED50 is the dose that gives a 50% effect, or the effect in half of the subjects. Lower therefore signals an effect at a small dose. As usually defined, the MIC is the lowest concentration found to suppress growth.

`O=[N+]([O-])c1ccc(S(=O)(=O)N2N=Cc3cc(Br)ccc3B2O)cc1` displayed an ED50 in assay [1] of approximately 25 mg/kg. Further, the MIC in assay [2] is more than 50 µg/mL; in assay [3], 1 µg/mL (≈ 2.44 µM); in assay [4] it was 0.78 µg/mL (≈ 1.9 µM); in assay [5] it was 3.12 µg/mL (≈ 7.61 µM); in assay [6], 3.12 µg/mL (≈ 7.61 µM); in assay [7], 8 µg/mL (≈ 19.5 µM). In assay [8], this molecule came in with an MIC of 6.25 µg/mL (≈ 15.2 µM).
For `CCCS(=O)(=O)N1N=Cc2sc(C)cc2B1O`, it took a dose of 4.5 mg/kg to reach the 50% effect level in assay [1] (ED50). Moreover, the MIC in assay [2] amounted to 3.12 µg/mL (≈ 11.5 µM); in assay [3], 1 µg/mL (≈ 3.67 µM); in assay [4] it was 0.39 µg/mL (≈ 1.43 µM); in assay [5], 0.78 µg/mL (≈ 2.87 µM); in assay [6], 0.78 µg/mL (≈ 2.87 µM); in assay [7], 1 µg/mL (≈ 3.67 µM). Besides, in assay [8], the MIC came out at 1.56 µg/mL (≈ 5.73 µM).
Molecule `Cc1ccc(S(=O)(=O)N2N=Cc3cc(F)ccc3B2O)cc1` had an ED50 in assay [1] of approximately 25 mg/kg. Besides, the MIC was more than 50 µg/mL in assay [2]; 2 µg/mL (≈ 6.29 µM) in assay [3]; 6.25 µg/mL (≈ 19.6 µM) in assay [4]; 6.25 µg/mL (≈ 19.6 µM) in assay [5]; 6.25 µg/mL (≈ 19.6 µM) in assay [6]; 8 µg/mL (≈ 25.1 µM) in assay [7]. Moreover, in assay [8], the MIC was determined as 25 µg/mL (≈ 78.6 µM).
Take `Cc1ccc(S(=O)(=O)N2N=Cc3cc(C)sc3B2O)c(Cl)c1`: it took a dose of 25 mg/kg to reach the 50% effect level in assay [1] (ED50). Also, the MIC in assay [2] was determined as 50 µg/mL (≈ 141 µM); in assay [3], 1 µg/mL (≈ 2.82 µM); in assay [4], 3.12 µg/mL (≈ 8.8 µM); in assay [5], 6.25 µg/mL (≈ 17.6 µM); in assay [6], 1.56 µg/mL (≈ 4.4 µM); in assay [7] it was 1 µg/mL (≈ 2.82 µM). For the same molecule, the MIC in assay [8] worked out at 50 µg/mL (≈ 141 µM).
The molecule `Cc1ccc(S(=O)(=O)N2N=Cc3cc4c(cc3B2O)C=NN(S(=O)(=O)c2ccc(C)cc2)B4O)cc1` returned an ED50 in assay [1] of more than 300 mg/kg. Besides, the MIC is more than 50 µg/mL in assay [2]; more than 8 µg/mL in assay [3]; more than 50 µg/mL in assay [4]; more than 50 µg/mL in assay [5]; 50 µg/mL (≈ 95.8 µM) in assay [6]; more than 8 µg/mL in assay [7]. In assay [8], the MIC is more than 50 µg/mL.
Consider `Cc1ccc(S(=O)(=O)N2N=Cc3cc4c(cc3B2O)-c2ccccc2C4)cc1`, for which the ED50 in assay [1] is more than 600 mg/kg. The MIC in assay [2] was more than 50 µg/mL; in assay [3] it was 2 µg/mL (≈ 5.15 µM); in assay [4], more than 50 µg/mL; in assay [5], more than 50 µg/mL; in assay [6] it was 50 µg/mL (≈ 129 µM); in assay [7] it was 8 µg/mL (≈ 20.6 µM). Moreover, in assay [8], the MIC was more than 50 µg/mL.
Molecule `Cc1ccc(S(=O)(=O)N2N=Cc3c(C)cccc3B2O)cc1` came in with an ED50 in assay [1] of more than 100 mg/kg. In addition, the MIC in assay [2] was more than 50 µg/mL; in assay [3], 2 µg/mL (≈ 6.37 µM); in assay [4], 10 µg/mL (≈ 31.8 µM); in assay [5] it was 50 µg/mL (≈ 159 µM); in assay [6], 5 µg/mL (≈ 15.9 µM); in assay [7], 8 µg/mL (≈ 25.5 µM). The molecule also came in with an MIC in assay [8] of more than 50 µg/mL.
Molecule `Nc1ccc(S(=O)(=O)N2N=Cc3c(F)cccc3B2O)cc1` registered an ED50 in assay [1] of 65 mg/kg. Moreover, the MIC in assay [2] is 50 µg/mL (≈ 157 µM); in assay [3], 8 µg/mL (≈ 25.1 µM); in assay [4], 10 µg/mL (≈ 31.3 µM); in assay [5] it was 10 µg/mL (≈ 31.3 µM); in assay [6], 6.25 µg/mL (≈ 19.6 µM); in assay [7] it was 8 µg/mL (≈ 25.1 µM). The MIC in assay [8] is 25 µg/mL (≈ 78.3 µM).
Turning to `Cc1ccc2c(c1)C=NN(S(=O)(=O)c1ccc(N)cc1)B2O`, the 50% effect level in assay [1] (ED50) was put at a dose of 5 mg/kg. For the same molecule, the MIC in assay [2] turned out to be 25 µg/mL (≈ 79.3 µM); in assay [3] it was 2 µg/mL (≈ 6.35 µM); in assay [4], 1.56 µg/mL (≈ 4.95 µM); in assay [5], 3.12 µg/mL (≈ 9.9 µM); in assay [6], 0.39 µg/mL (≈ 1.24 µM); in assay [7], 8 µg/mL (≈ 25.4 µM). For the same molecule, in assay [8], the MIC turned out to be 6.25 µg/mL (≈ 19.8 µM).
`Cc1ccc(S(=O)(=O)N2N=Cc3ccc(Cl)cc3B2O)cc1`: the ED50 in assay [1] was approximately 50 mg/kg. Besides, the MIC was more than 50 µg/mL in assay [2]; 1 µg/mL (≈ 2.99 µM) in assay [3]; 12.5 µg/mL (≈ 37.4 µM) in assay [4]; 12.5 µg/mL (≈ 37.4 µM) in assay [5]; 25 µg/mL (≈ 74.7 µM) in assay [6]; more than 8 µg/mL in assay [7]. For the same molecule, the minimum inhibitory concentration (MIC) in assay [8] was more than 50 µg/mL.
`CC(=O)Nc1ccc(S(=O)(=O)N2N=Cc3cc(Br)ccc3B2O)c(Cl)c1` had an ED50 in assay [1] of 83 mg/kg. The MIC stood at 50 µg/mL (≈ 110 µM) in assay [2]; 1 µg/mL (≈ 2.19 µM) in assay [3]; 3.12 µg/mL (≈ 6.83 µM) in assay [4]; 12.5 µg/mL (≈ 27.4 µM) in assay [5]; 1.56 µg/mL (≈ 3.42 µM) in assay [6]; 2 µg/mL (≈ 4.38 µM) in assay [7]. In addition, the MIC in assay [8] stood at 50 µg/mL (≈ 110 µM).
For the molecule `Cc1ccc(S(=O)(=O)N2N=Cc3cc(Br)sc3B2O)cc1`, the ED50 in assay [1] was more than 300 mg/kg. Further, the MIC in assay [2] was more than 50 µg/mL; in assay [3] it was more than 8 µg/mL; in assay [4] it was more than 50 µg/mL; in assay [5] it was more than 50 µg/mL; in assay [6], 25 µg/mL (≈ 64.9 µM); in assay [7] it was more than 8 µg/mL. Also, the MIC in assay [8] was more than 50 µg/mL.
As to `Cc1ccc(S(=O)(=O)N2N=Cc3sc(Br)cc3B2O)cc1`, the ED50 in assay [1] is approximately 15 mg/kg. Further, the MIC was determined as 25 µg/mL (≈ 64.9 µM) in assay [2]; 0.5 µg/mL (≈ 1.3 µM) in assay [3]; 1.56 µg/mL (≈ 4.05 µM) in assay [4]; 3.12 µg/mL (≈ 8.1 µM) in assay [5]; 1.56 µg/mL (≈ 4.05 µM) in assay [6]; 2 µg/mL (≈ 5.19 µM) in assay [7]. The same molecule had an MIC in assay [8] of 6.25 µg/mL (≈ 16.2 µM).
The molecule `Cc1ccc(S(=O)(=O)N2N=Cc3cc(C)ccc3B2O)cc1` gave an ED50 in assay [1] of approximately 15 mg/kg. Moreover, the minimum inhibitory concentration (MIC) in assay [2] is 50 µg/mL (≈ 159 µM); in assay [3], 1 µg/mL (≈ 3.18 µM); in assay [4], 1.56 µg/mL (≈ 4.97 µM); in assay [5], 3.12 µg/mL (≈ 9.93 µM); in assay [6] it was 3.12 µg/mL (≈ 9.93 µM); in assay [7] it was 8 µg/mL (≈ 25.5 µM). The MIC in assay [8] stood at 12.5 µg/mL (≈ 39.8 µM).
